The results in this text go back to ChEMBL document CHEMBL4627265, “Optimization of 8-oxoadenines with toll-like-receptor 7 and 8 activity” (Bioorg Med Chem Lett, 2020).

Type in all cases: cell-based
One test concerns the target T1, Toll-like receptor 7 (Homo sapiens, UniProt Q9NYK1).
T1 sequence (Q9NYK1 whole entry): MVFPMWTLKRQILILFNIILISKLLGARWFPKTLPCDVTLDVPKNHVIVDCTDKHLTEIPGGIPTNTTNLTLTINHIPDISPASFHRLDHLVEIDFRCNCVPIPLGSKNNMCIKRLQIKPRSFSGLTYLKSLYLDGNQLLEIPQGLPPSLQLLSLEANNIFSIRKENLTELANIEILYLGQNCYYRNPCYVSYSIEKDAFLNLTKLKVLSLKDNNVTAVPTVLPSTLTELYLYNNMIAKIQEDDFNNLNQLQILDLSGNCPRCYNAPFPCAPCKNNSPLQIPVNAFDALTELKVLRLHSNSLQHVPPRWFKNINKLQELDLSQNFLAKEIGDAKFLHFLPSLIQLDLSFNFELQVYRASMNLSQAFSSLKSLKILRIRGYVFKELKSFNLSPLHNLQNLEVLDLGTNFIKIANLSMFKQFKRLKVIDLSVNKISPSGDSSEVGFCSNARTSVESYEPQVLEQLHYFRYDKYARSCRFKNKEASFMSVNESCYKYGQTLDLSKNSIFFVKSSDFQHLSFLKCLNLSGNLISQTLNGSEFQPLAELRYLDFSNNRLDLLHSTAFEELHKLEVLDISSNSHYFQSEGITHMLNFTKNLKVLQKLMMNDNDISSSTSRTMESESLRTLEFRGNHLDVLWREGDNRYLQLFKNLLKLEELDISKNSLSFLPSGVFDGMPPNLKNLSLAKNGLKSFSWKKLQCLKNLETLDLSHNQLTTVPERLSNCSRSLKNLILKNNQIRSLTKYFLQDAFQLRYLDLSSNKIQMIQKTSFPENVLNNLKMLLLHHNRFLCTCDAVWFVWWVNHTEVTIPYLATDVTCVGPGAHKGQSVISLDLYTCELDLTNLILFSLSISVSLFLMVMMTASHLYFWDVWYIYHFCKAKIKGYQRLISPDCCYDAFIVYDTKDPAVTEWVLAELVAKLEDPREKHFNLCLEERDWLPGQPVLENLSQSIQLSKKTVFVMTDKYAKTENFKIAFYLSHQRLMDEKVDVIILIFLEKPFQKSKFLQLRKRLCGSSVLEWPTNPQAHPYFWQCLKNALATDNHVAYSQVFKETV
The test is described as follows: Agonist activity at human TLR7 expressed in HEK293 cells assessed as induction of NFKappaB activity after 24 hrs by SEAP reporter gene assay. The method in brief:
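HEK293 cells stably transfected with hTLR7 or hTLR8 plus an NFκB-driven SEAP reporter, treated 24 h with compound over a μM range; SEAP secretion read out. EC50 as mean ± SD of three (TLR7) or four (TLR8) independent experiments.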

Test [1] deals with T2, Toll-like receptor 7 (Homo sapiens) (UniProt Q9NYK1).
T2 sequence (whole entry): T1 sequence (Q9NYK1 whole entry)
The test is described as follows: Agonist activity at TLR7 in human PBMC assessed as induction of plasmacytoid dendritic cell maturation by measuring CD86 level at 0.1 uM after 6 hrs by flow cytometry. The method in brief:
(§1)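 hPBMCs stimulated 6 h at a single 0.1 μM dose; HLA-DR, MHC-I, CD80 and CD86 on mDCs and pDCs measured by flow cytometry, expressed as fold change versus unstimulated cells. Mean ± SD of three independent experiments in three different donors.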

Test [2] addresses T3, Toll-like receptor 9 (Homo sapiens) (UniProt Q9NR96).
T3 sequence (whole entry): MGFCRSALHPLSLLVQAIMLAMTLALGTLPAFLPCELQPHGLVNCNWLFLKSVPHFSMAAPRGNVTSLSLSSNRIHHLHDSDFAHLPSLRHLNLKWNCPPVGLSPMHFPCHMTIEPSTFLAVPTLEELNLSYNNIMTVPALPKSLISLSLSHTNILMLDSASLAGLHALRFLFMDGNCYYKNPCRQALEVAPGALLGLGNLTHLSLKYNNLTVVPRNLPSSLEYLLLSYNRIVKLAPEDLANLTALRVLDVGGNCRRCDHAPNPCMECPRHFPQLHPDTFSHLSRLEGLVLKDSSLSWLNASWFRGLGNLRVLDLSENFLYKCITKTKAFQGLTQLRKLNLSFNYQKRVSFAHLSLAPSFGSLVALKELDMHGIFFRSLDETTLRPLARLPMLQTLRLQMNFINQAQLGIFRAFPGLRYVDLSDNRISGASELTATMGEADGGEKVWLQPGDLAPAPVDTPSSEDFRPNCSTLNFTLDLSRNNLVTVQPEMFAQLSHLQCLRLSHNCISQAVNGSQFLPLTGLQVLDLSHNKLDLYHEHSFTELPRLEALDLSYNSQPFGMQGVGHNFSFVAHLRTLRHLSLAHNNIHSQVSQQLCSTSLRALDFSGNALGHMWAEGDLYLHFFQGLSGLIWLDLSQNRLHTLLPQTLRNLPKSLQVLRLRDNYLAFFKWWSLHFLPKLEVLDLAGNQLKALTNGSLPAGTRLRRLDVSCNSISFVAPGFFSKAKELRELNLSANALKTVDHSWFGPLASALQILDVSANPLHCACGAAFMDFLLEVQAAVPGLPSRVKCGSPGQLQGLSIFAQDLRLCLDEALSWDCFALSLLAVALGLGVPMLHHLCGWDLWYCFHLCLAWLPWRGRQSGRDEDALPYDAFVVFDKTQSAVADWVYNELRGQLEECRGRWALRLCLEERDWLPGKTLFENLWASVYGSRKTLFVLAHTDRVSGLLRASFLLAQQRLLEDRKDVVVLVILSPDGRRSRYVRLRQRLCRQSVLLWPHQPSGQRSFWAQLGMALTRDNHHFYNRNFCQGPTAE
The experiment in a line: Agonist activity at human TLR9 expressed in HEK293 cells by SEAP reporter gene assay.

In test [3] the target is T2, Toll-like receptor 7 (Homo sapiens). The experiment in a line: Agonist activity at TLR7 in human PBMC assessed as induction of plasmacytoid dendritic cell maturation by measuring HLA-DR level at 0.1 uM after 6 hrs by flow cytometry. The essentials:
as §1
In general terms: A flow cytometer gives signals particle by particle.

Activity calls are given as the source filed them. The rule behind the calls is not given here. Some results are limits rather than exact numbers.

The EC50 is the midpoint of the concentration-response curve. On to `Nc1nc(OCCCCO)nc2c1[nH]c(=O)n2CC1CCNCC1`, for which the concentration giving a half-maximal response (EC50) at Toll-like receptor 7 is greater than 500 µM. The result in test [1], in test [2] and in test [3] was inactive.
